Compound activity: PubChem, several laboratories
Hits are enriched below; roughly 3.6% of the tested compounds scored in any of these assays.
AHR act = activates the human aryl hydrocarbon receptor | P35869 | AHR-responsive luciferase reporter cells, luminescence | activation, % at 5 µM | 2.5% of 320,000 active; in the data active = activation above about 47%
Target sequence (P35869 whole entry, looked up): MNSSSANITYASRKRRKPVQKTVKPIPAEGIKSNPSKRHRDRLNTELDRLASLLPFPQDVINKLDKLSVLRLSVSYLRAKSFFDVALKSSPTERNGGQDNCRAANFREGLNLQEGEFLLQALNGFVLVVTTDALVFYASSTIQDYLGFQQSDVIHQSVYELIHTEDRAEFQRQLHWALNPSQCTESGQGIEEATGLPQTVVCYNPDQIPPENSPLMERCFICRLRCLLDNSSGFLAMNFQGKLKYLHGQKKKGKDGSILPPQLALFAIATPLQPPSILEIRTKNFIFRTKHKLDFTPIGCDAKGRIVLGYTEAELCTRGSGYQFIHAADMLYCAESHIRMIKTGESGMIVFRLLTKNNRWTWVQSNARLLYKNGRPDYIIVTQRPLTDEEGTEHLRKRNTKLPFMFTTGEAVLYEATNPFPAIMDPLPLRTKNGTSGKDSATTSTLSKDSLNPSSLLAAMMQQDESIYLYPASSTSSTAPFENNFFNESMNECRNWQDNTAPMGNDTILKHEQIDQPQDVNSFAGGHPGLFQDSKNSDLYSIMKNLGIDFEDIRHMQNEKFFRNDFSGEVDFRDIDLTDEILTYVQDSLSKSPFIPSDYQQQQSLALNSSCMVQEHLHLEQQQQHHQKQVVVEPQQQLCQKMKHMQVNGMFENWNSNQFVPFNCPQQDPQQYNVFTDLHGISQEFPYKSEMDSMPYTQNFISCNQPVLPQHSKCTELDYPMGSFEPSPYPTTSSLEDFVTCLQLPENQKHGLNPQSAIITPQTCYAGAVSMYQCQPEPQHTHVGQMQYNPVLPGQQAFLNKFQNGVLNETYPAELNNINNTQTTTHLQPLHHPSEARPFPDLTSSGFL
Hsp70 act = switches on Hsp70 transcription. HeLa Hsp70 promoter luciferase reporter, luminescence; scaled: vehicle 0, proteasome-inhibitor control 100%. activation, % at 10 µM. 0.04% of 200,000 active. AID 1203;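 active = activation above the mean across all tested compounds plus 3 SD, cutoff set per campaign, cut at about 5.5% in these data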
PolyA inhibitor = inhibitors of polyadenylation in S. cerevisiae. AID 1875. S. cerevisiae SKY197-pL101 polyadenylation reporter, beta-gal luminescence; efflux-impaired pdr1/pdr3 knockout yeast; score 100 = 6 SD above DMSO. 0.02% of 300,000 active. activity score, % at 12 µM;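 active = lowest replicate activity score at least 50, where 100 means six control SD above control mean; inconclusive = lowest score under 50 but half or more replicates reach 50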;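 also: yeast exposed to compound for 9 h at 30 °C; higher score means more reporter readthrough which indicates perturbed polyadenylation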
HSF1 inhib = HSF1 inhibition; NIH3T3-HGL HSE-luciferase, MG132-induced, luminescence 8 h; active compounds read low; activity change, negative = inhibition, % at 7.5 µM (by protocol); 0.77% of 300,000 active;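 active = more than half of replicate wells show activity change below -50%, luminescence cut by over half; inconclusive = some wells, but at most half, below -50%; inactive = no replicate well below -50%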;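 also: luciferase reports HSF-1 transcriptional activity via heat shock element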
STAT3 act-1 = activators of IL-6 induced STAT3 signaling; U3A cells, IL-6 STAT3-luciferase reporter, luminescence; 100% = signal with IL-6 EC80 alone; 0.91% of 190,000 active; activation (% of control), % at 5.6 µM;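 active = activation above the screen-wide mean of compound activation plus 3 SD, cut at about 130% in these data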
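Material: human U3A cells carrying STAT3-luciferase construct. Measured by: reporter luminescence signal. Timing: compound 1 h, then IL-6 6 h at 37 °C.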
PERK inh = inhibitors of human PERK kinase; Q9NZJ5; 0.17% of 220,000 active; AID 1416; inhibition, % at 5.6 µM; CHO PERK-DD fusion, SEAP luminescence translation reporter;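 active = inhibition above the mean inhibition of all tested compounds plus 3 SD, set separately per screening campaign, cut at about 2.9% in these data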;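 also: PERK kinase domain activated by AP20187 dimerizer at 100 nM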
STAT3 act-2 = confirmation of STAT3 signaling activators. shares compounds with STAT3 act-1. U3A STAT3-luciferase reporter, IL-6 potentiation, luminescence; U3A cells lack STAT1; 100 means same as IL-6 alone. potentiation (% of control), % at 5.7 µM. 64% of 1,200 active;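 active = percent activation of the STAT3 luciferase reporter above a set limit taken from the earlier primary screen, cut at about 130% in these data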
NFkB act 2 = NF-kappaB activation in STAT3 activator counter-screen | 11% of 1,200 active | activation (% of control), % at 5.7 µM | shares compounds with STAT3 act-1 | human cells, NF-kappaB reporter activation; in the data active = activation above about 120%;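 also: reporter induced by TNF-alpha stimulation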
STAT1 act STAT3c = STAT1 activation in STAT3 activator counter-screen. shares compounds with STAT3 act-1. NIH 3T3 STAT1-luciferase reporter, IFN-gamma, luminescence. activation (% of control), % at 5.7 µM. 13% of 1,200 active. AID 1318;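 active = activation above the solvent-only control well mean plus 3 SD, set per screening run, cut at about 120% in these data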
Large screens that a line does not name were inactive (follow-up assays come after a bar, where shown).

COc1ccccc1CNC(=O)C1CCCN(c2cnccn2)C1 (stereo unspecified)	none (no result: Hsp70 act, STAT3 act-1, PERK inh)
C(=N\Nc1nncc2ccccc12)/c1ccccc1	none (no result: Hsp70 act, STAT3 act-1)
Cc1occc1-c1nnc(SCC(=O)c2c[nH]c3ccccc23)n1C	STAT3 act-1 144.7 (no result: PolyA inhibitor, HSF1 inhib) | STAT3 act-2 inactive | NFkB act 2 inactive | STAT1 act STAT3c inactive
CCCN(CCC)C(=O)Cn1c2ccccc2c2nc(=O)cc(C)n21	AHR act 51, STAT3 act-1 165 | STAT3 act-2 161 | NFkB act 2 inactive | STAT1 act STAT3c inactive
O=C(Nc1ccc(OC(F)F)c(Cl)c1)c1cccc(OC(F)F)c1	none
CCCN(CCC)C(=O)/C=C/c1cccc([N+](=O)[O-])c1	none (no result: Hsp70 act, STAT3 act-1)
COc1cccc(/C=N/n2c(-c3n[nH]c4c3CCC4)n[nH]c2=S)c1O	none
CN/N=C(\Cc1nc2ccccc2[nH]1)c1ccc([N+](=O)[O-])cc1	STAT3 act-1 136 (no result: AHR act, PolyA inhibitor, HSF1 inhib) | STAT3 act-2 166 | NFkB act 2 inactive | STAT1 act STAT3c inactive
Cc1ccc(C(=O)N/C(=C\c2cn(C)c3ccccc23)C(=O)N2CCOCC2)cc1	none (no result: Hsp70 act, STAT3 act-1, PERK inh)
Cc1c(C(=O)Nc2ccc(Cl)cn2)oc2ccccc12	AHR act 64, STAT3 act-1 195 | STAT3 act-2 197 | NFkB act 2 134 | STAT1 act STAT3c 138
CCCSc1nnc(Sc2nnnn2-c2ccccc2)s1	STAT3 act-1 178 | STAT3 act-2 147 | NFkB act 2 inactive | STAT1 act STAT3c inactive
CC(C(=O)N1CCc2ccccc21)N1CCc2ccccc2C1 (stereo unspecified)	STAT3 act-1 146 | STAT3 act-2 inactive | NFkB act 2 inactive | STAT1 act STAT3c inactive
O=C(O)c1cc(Cl)c2ccccc2c1O	STAT3 act-1 139 | STAT3 act-2 inactive | NFkB act 2 inactive | STAT1 act STAT3c inactive
Nc1nc(NCc2ccco2)nn1-c1ccccc1	STAT3 act-1 147 | STAT3 act-2 inactive | NFkB act 2 inactive | STAT1 act STAT3c inactive
Cc1ccc(C)c(NC(=O)CCc2nnc3ccc(N4CCCCC4)nn23)c1	none (no result: Hsp70 act, STAT3 act-1, PERK inh)
COc1ccccc1-c1cc(C(=O)N/N=C/c2ccc(C)s2)c2ccccc2n1	STAT3 act-1 139 | STAT3 act-2 137 | NFkB act 2 inactive | STAT1 act STAT3c inactive
COc1cccc(-c2ccc(=O)n(CC(=O)Nc3ccc(S(=O)(=O)NCC(C)C)cc3)n2)c1	none
c1ccc(-c2nc(CSc3nnc(-c4cccs4)o3)cs2)cc1	STAT3 act-1 161 | STAT3 act-2 168 | NFkB act 2 inactive | STAT1 act STAT3c 121
CC(=O)Nc1ccc(S(=O)(=O)N2CC3(C)CC2CC(C)(C)C3)cc1 (stereo unspecified)	STAT3 act-1 137 | STAT3 act-2 inactive | NFkB act 2 inactive | STAT1 act STAT3c inactive
CCOC(=O)Cc1cc(=O)[nH]c(/N=C(\N)Nc2ccc(C)cc2C)n1	STAT3 act-1 136.0 | STAT3 act-2 inactive | NFkB act 2 inactive | STAT1 act STAT3c inactive
O=c1oc2ccc3ccccc3c2cc1-c1nc2ccccc2o1	STAT3 act-1 163 | STAT3 act-2 133 | NFkB act 2 inactive | STAT1 act STAT3c inactive
c1ccc2c(c1)ncn2-c1ccc(-c2ccnc(-c3ccncc3)n2)cc1	none
CCOc1ccc(S(=O)(=O)NC(C)C(=O)NCc2ccccn2)cc1 (stereo unspecified)	none (no result: Hsp70 act, STAT3 act-1, PERK inh)
CCCn1c(CN2CCN(C(=O)OCC)CC2)nc2cc([N+](=O)[O-])ccc21	none (no result: Hsp70 act, STAT3 act-1, PERK inh)
Cc1ccc(S(=O)(=O)/N=C2/C=C(Sc3ncn[nH]3)C(=O)c3ccccc32)cc1	AHR act 57.0, STAT3 act-1 140.7 (no result: PolyA inhibitor, HSF1 inhib) | STAT3 act-2 inactive | NFkB act 2 inactive | STAT1 act STAT3c inactive
Clc1ccc(/C=N/Nc2nnc(Cl)c3ccccc23)cc1	STAT3 act-1 146 | STAT3 act-2 160 | NFkB act 2 127 | STAT1 act STAT3c 164
O=C(Cc1c[nH]c2ccccc12)OCC(=O)c1ccccc1	STAT3 act-1 136 | STAT3 act-2 inactive | NFkB act 2 inactive | STAT1 act STAT3c inactive
O=C1C(=C(c2ccccc2)c2ccccc2)Nc2ccccc21	STAT3 act-1 147 | STAT3 act-2 139 | NFkB act 2 inactive | STAT1 act STAT3c inactive
CN(Cc1ccccc1)Cc1c[nH]c2ccccc12	STAT3 act-1 158 | STAT3 act-2 141 | NFkB act 2 inactive | STAT1 act STAT3c inactive
Cc1ccc(C(=O)N2CCN3C(=O)c4ccccc4C23c2ccccc2)cc1 (stereo unspecified)	STAT3 act-1 159 | STAT3 act-2 inactive | NFkB act 2 inactive | STAT1 act STAT3c inactive
CC1CC(C)CN(C(=O)CSCC(=O)Nc2nc(-c3cccs3)cs2)C1 (stereo unspecified)	STAT3 act-1 136 | STAT3 act-2 inactive | NFkB act 2 inactive | STAT1 act STAT3c inactive
COC(=O)c1c(C)[nH]c(C(=O)CN2CCOCC2)c1C	STAT3 act-1 139 | STAT3 act-2 138 | NFkB act 2 inactive | STAT1 act STAT3c inactive
Cc1cc(C)n2nc(N)c(N=Nc3cccc(Cl)c3)c2n1	none
CCC(c1nnc(SCc2nc3ccccc3s2)n1Cc1ccccc1)N(C)C (stereo unspecified)	STAT3 act-1 152 | STAT3 act-2 141 | NFkB act 2 inactive | STAT1 act STAT3c inactive
O=C1c2ccccc2CC1Sc1nnc(-c2ccccn2)o1 (stereo unspecified)	STAT3 act-1 149 (no result: AHR act) | STAT3 act-2 inactive | NFkB act 2 inactive | STAT1 act STAT3c inactive
Cc1ccc(C(=O)NC(C)c2ccc(-n3ccnc3)cc2)o1 (stereo unspecified)	none (no result: Hsp70 act, STAT3 act-1, PERK inh)
CCn1c(CC(=O)Nc2ccc(C)cc2)n[nH]c1=S	none
CCOc1ccc(N/C(=C(/C(Cl)=C(Cl)Cl)[N+](=O)[O-])n2cncn2)cc1	none
CCN(CC)S(=O)(=O)c1ccc(NN=c2c(=O)c3ccccc3c2=O)cc1	none (no result: Hsp70 act, STAT3 act-1)
CCOc1ccc2oc(C(=O)Nc3ccc(N4CCOCC4)cc3)c(C)c2c1	none
CCN(CC(=O)Nc1c(F)cccc1F)C(=O)Cn1[nH]c(=O)c2ccccc2c1=O	none (no result: Hsp70 act, PolyA inhibitor, HSF1 inhib, STAT3 act-1, PERK inh)
COc1ccccc1CNc1ncc(-c2ccccc2)n1C	none (no result: AHR act, Hsp70 act, STAT3 act-1, PERK inh)
O=C(NNC(=S)NCc1ccccc1)c1cccnc1	none (no result: Hsp70 act, STAT3 act-1, PERK inh)
CCc1cccc(C)c1NC(=O)C1CC(=O)N(C2CCCC2)C1 (stereo unspecified)	none (no result: Hsp70 act, PolyA inhibitor, HSF1 inhib, STAT3 act-1, PERK inh)
